Data taken from ChEMBL document CHEMBL1153722, “Design, synthesis, and characterization of peptide-based rab geranylgeranyl transferase inhibitors” (J Med Chem, 2009).
Square brackets hold non-standard residues; d marks the D form. Peptide text beside a SMILES is read from it. * marks the point of attachment. Hydrocinnamoyl = O=C(CCc1ccccc1)*; Palmitoyl = CCCCCCCCCCCCCCCC(=O)*; Undecanoyl = CCCCCCCCCCC(=O)*; pGlu = O=C1CC[C@@H](C(=O)O)N1; Ac6c = NC1(C(=O)O)CCCCC1; Cbz = O=C(OCc1ccccc1)*; NHPh = c1ccc(N*)cc1; NHNH2 = NN*; NHOH = ON*

species on record: Rattus norvegicus; assay: Inhibition of rat recombinant Rab geranylgeranyltransferase at 100 uM in presence of canine Rab7 and rat REP1 NBD-FPP based continuous fluorimetric assay
Procedure, shortened: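 Continuous fluorometric assay in 96/384-well format: 3 μM Rab7, 3 μM REP1, 9 μM NBD-FPP and 400 nM RabGGTase, with or without inhibitor. […] IC50 was calculated from three independent measurements.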

Row | SMILES | inhibition [%]
1 | O=C(CNC(=O)[C@H](Cc1ccc(O)cc1)NC(=O)c1ccc(F)cc1)N[C@@H](Cc1ccc(O)cc1)C(=O)N1CCOCC1 | 108
2 | CC(C)C[C@H](NC(=O)[C@H](CO)NC(=O)[C@H](Cc1ccccc1)NC(=O)/C=C/c1ccc(F)cc1)C(=O)Nc1nccs1 | 94
3 | CCCCOC(=O)[C@H](Cc1ccc(O)cc1)NC(=O)CNC(=O)[C@H](Cc1ccc(O)cc1)NC(=O)c1ccc(F)cc1 | 76
4 | CCCCCCCCCCCOc1ccc(C(=O)N[C@@H](Cc2c[nH]cn2)C(=O)N[C@@H](Cc2c[nH]cn2)C(=O)N[C@@H](Cc2c[nH]cn2)C(=O)OCCN)cc1 | 101
5 | O=C(CCc1ccc(F)cc1)N[C@@H](Cc1ccc(O)cc1)C(=O)NCC(=O)N[C@@H](Cc1ccc(O)cc1)C(=O)Nc1ccc(F)cc1F | 89
6 | CCCCCCCCCCC(=O)N[C@@H](Cc1c[nH]cn1)C(=O)N[C@@H](Cc1c[nH]cn1)C(=O)N[C@@H](CO)C(=O)N(C)CCc1ccccn1 | 47
7 | C=CCCCOC(=O)[C@H](CCC(N)=O)NC(=O)[C@H](Cc1ccccc1)NC(=O)[C@@H](NC(=O)/C=C/c1ccccc1)[C@@H](C)O | 102
8 | COC(=O)[C@H](CO)NC(=O)CNC(=O)[C@H](CO)NC(=O)/C=C/c1ccc(F)cc1 | 63
9 | CCCCCCCCCCCCCCCCNC(=O)[C@H](Cc1ccc(O)cc1)NC(=O)CNC(=O)[C@H](Cc1ccc(O)cc1)NC(=O)c1ccc(F)cc1 | 89
10 | COC(=O)[C@H](CO)NC(=O)[C@H](Cc1ccccc1)NC(=O)[C@H](CO)NC(=O)CCc1ccccc1 (Hydrocinnamoyl-Ser-Phe-Ser-OMe) | 90
11 | CN(CCc1ccccn1)C(=O)[C@H](Cc1ccc(O)cc1)NC(=O)CCNC(=O)[C@H](Cc1c[nH]cn1)NC(=O)OCc1ccccc1 | 78
12 | COC(=O)C1(NC(=O)[C@H](CCCCN)NC(=O)[C@H](CC(C)C)NC(=O)[C@@H]2CCC(=O)N2)CCCCC1 ([pGlu]LK[Ac6c]-OMe) | 98
13 | COC(=O)[C@H](CO)NC(=O)CNC(=O)[C@H](Cc1ccccc1)NC(=O)c1coc(-c2ccccc2)n1 | 115
14 | CCCCCCCCCCC(=O)N[C@@H](Cc1ccc(O)cc1)C(=O)N[C@@H](Cc1c[nH]cn1)C(=O)N[C@@H](Cc1c[nH]cn1)C(=O)NO (Undecanoyl-Tyr-His-His-{NHOH}) | 84
15 | CC(C)(C)Oc1ccc(C[C@H](NC(=O)c2coc(-c3ccccc3)n2)C(=O)NCC(=O)N[C@@H](Cc2c[nH]c3ccccc23)C(=O)O)cc1 | 32
16 | CCCCCCCCCCCC(=O)N[C@@H](Cc1c[nH]cn1)C(=O)N[C@@H](Cc1c[nH]cn1)C(=O)N[C@@H](CO)C(=O)NCC(O)CO (stereo partly specified) | 63
17 | CCCCCCCCCCCCCC(=O)OC[C@H](NC(=O)[C@@H](NC(=O)[C@H](CCCCNC(=O)c1coc(-c2ccccc2)n1)NC(=O)c1coc(-c2ccccc2)n1)[C@H](C)O)C(=O)O | 54
18 | CCC/C=C/c1cccc(/C=C/C(=O)N[C@H](Cc2cnc[nH]2)C(=O)N[C@@H](Cc2ccc(O)cc2)C(=O)N[C@@H](Cc2ccccc2)C(=O)O)c1 | 59
19 | O=C(/C=C/c1ccc(F)cc1)N[C@@H](CO)C(=O)N[C@@H](Cc1ccccc1)C(=O)N[C@@H](CO)C(=O)Nc1ccc(N2CCOCC2)cc1 | 79
20 | CC[C@H](C)[C@H](NC(=O)/C=C/c1ccc(F)cc1)C(=O)N[C@@H](C)C(=O)N[C@@H](CCC(N)=O)C(=O)O | 83
21 | C[C@@H](O)[C@H](NC(=O)/C=C/c1ccccc1)C(=O)N[C@@H](Cc1ccccc1)C(=O)N[C@@H](CCC(N)=O)C(=O)Nc1ccc(F)c(Cl)c1 | 91

Row | SMILES | inhibition [%]
22 | O=C(CNC(=O)c1coc(-c2ccccc2)n1)N[C@@H](Cc1c[nH]cn1)C(=O)N[C@@H](Cc1c[nH]cn1)C(=O)O | 96
23 | C[C@H](NC(=O)/C=C/c1ccc(F)cc1)C(=O)NCC(=O)N[C@@H](Cc1ccc(O)cc1)C(=O)O | 76
24 | CCCCCCCCCCC(=O)N[C@@H](Cc1ccc(O)cc1)C(=O)N[C@@H](Cc1c[nH]cn1)C(=O)N[C@@H](Cc1ccc(O)cc1)C(=O)NO (Undecanoyl-Tyr-His-Tyr-{NHOH}) | 88
25 | C[C@H](NC(=O)c1coc(-c2ccccc2)n1)C(=O)NCC(=O)N[C@@H](Cc1c[nH]cn1)C(=O)Nc1ccc(F)cc1F | 76
26 | CC(C)C[C@H](NC(=O)/C=C/c1ccccc1)C(=O)N[C@@H](Cc1ccccc1)C(=O)N[C@@H](Cc1ccccc1)C(=O)NC1CCCCC1 | -4
27 | CC(C)C[C@H](NC(=O)[C@@H]1CCC(=O)N1)C(=O)N[C@@H](CCCCN)C(=O)NC1(C(N)=O)CCCCC1 ([pGlu]LK[Ac6c]-NH2) | 95
28 | C[C@@H](O)[C@H](NC(=O)/C=C/c1ccccc1)C(=O)N[C@@H](Cc1ccccc1)C(=O)N[C@@H](CCC(N)=O)C(N)=O | 78
29 | O=C(CNC(=O)c1coc(-c2ccccc2)n1)NCC(=O)N[C@@H](Cc1c[nH]cn1)C(=O)Nc1ccc(F)cc1F | 112
30 | C[C@H](NC(=O)/C=C/c1ccc(F)cc1)C(=O)NCC(=O)N[C@@H](Cc1ccc(O)cc1)C(=O)NC1CCCCC1 | 11
31 | CCCCCCCCCCCOc1ccc(C(=O)N[C@@H](Cc2ccc(O)cc2)C(=O)N[C@@H](Cc2ccc(O)cc2)C(=O)N[C@@H](Cc2ccc(O)cc2)C(=O)Nc2ccccn2)cc1 | 72
32 | CCCCCCCCCCCCCCCC(=O)N[C@@H](Cc1ccc(O)cc1)C(=O)N[C@@H](Cc1ccc(O)cc1)C(=O)N[C@@H](Cc1ccc(O)cc1)C(=O)OC (Palmitoyl-Tyr-Tyr-Tyr-OMe) | 49
33 | O=C(CCc1ccccc1)N[C@@H](CO)C(=O)NCC(=O)N[C@@H](CO)C(=O)Nc1ccccc1 (Hydrocinnamoyl-Ser-Gly-Ser-NHPh) | 93
34 | C[C@H](NC(=O)c1coc(-c2ccccc2)n1)C(=O)NCC(=O)N[C@@H](Cc1ccc(O)cc1)C(=O)Nc1ccc(F)cc1F | 83
35 | CCCCCCCCCCC(=O)N[C@@H](Cc1c[nH]cn1)C(=O)N[C@@H](Cc1ccccc1)C(=O)N[C@@H](Cc1ccc(O)cc1)C(=O)NCC(O)CO (stereo partly specified) | 53
36 | O=C(CNC(=O)c1coc(-c2ccccc2)n1)N[C@@H](Cc1c[nH]cn1)C(=O)N[C@@H](Cc1ccccc1)C(=O)O | 84
37 | CC[C@H](C)[C@H](NC(=O)c1ccc(-c2ccccc2)cc1)C(=O)N[C@@H](C(=O)N[C@@H](CCC(N)=O)C(=O)OCCCl)C(C)C | 89
38 | O=C(N[C@@H](CO)C(=O)N[C@@H](Cc1ccccc1)C(=O)N[C@@H](CO)C(=O)OCCCl)C(Br)C(Br)c1ccc(F)cc1 (stereo partly specified) | 98
39 | CCCCCCCCCCC(=O)N[C@@H](Cc1c[nH]cn1)C(=O)N[C@@H](Cc1ccccc1)C(=O)N[C@@H](Cc1ccc(O)cc1)C(=O)NCCCn1ccnc1 | 101
40 | C=CCCCCCCCCCOC(=O)[C@H](CO)NC(=O)[C@H](Cc1ccccc1)NC(=O)[C@H](CO)NC(=O)CCc1ccccc1 | 84
41 | CC[C@H](C)[C@H](NC(=O)/C=C/c1ccc(F)cc1)C(=O)N[C@@H](C)C(=O)N[C@@H](CCC(N)=O)C(=O)Nc1ccc(F)c(Cl)c1 | 46
42 | CC(=O)Nc1cc(C(=O)N2CCC[C@H]2C(=O)N[C@@H](C(=O)N[C@@H](CCC(=O)O)C(N)=O)C(C)C)ccc1[N+](=O)[O-] | 111

Row | SMILES | inhibition [%]
43 | O=C(CNC(=O)[C@H](Cc1c[nH]cn1)NC(=O)OCc1ccccc1)N[C@@H](Cc1ccc(O)cc1)C(=O)c1nc2ccccc2[nH]1 | 66
44 | C[C@H](NC(=O)CCc1ccccc1)C(=O)N[C@@H](Cc1ccccc1)C(=O)N[C@@H](CCC(N)=O)C(=O)Nc1nccs1 | 96
45 | CCCCCCCCCCCCCC(=O)N[C@@H](Cc1ccc(O)cc1)C(=O)N[C@@H](Cc1ccc(O)cc1)C(=O)N[C@@H](Cc1ccc(O)cc1)C(=O)NC1CCCCC1 | 93
46 | NCCCC[C@H](NC(=O)CCc1ccccc1)C(=O)N[C@@H](Cc1c[nH]cn1)C(=O)N[C@@H](CO)C(=O)Nc1ccc(F)cc1F | 96
47 | CCCCCCCCCCCOc1ccc(C(=O)N[C@@H](Cc2c[nH]cn2)C(=O)N[C@@H](Cc2ccc(O)cc2)C(=O)N[C@@H](Cc2ccccc2)C(=O)N2CCOCC2)cc1 | 87
48 | C=CCOC(=O)[C@H](CO)NC(=O)CNC(=O)[C@H](Cc1ccccc1)NC(=O)c1coc(-c2ccccc2)n1 | 109
49 | CC(C)C[C@H](NC(=O)[C@@H]1CCCN1C(=O)/C=C/c1ccccc1)C(=O)N[C@@H](Cc1ccccc1)C(=O)O | 80
50 | NCCCCNC(=O)[C@H](Cc1ccc(O)cc1)NC(=O)[C@H](Cc1ccc(O)cc1)NC(=O)[C@H](Cc1ccc(O)cc1)NC(=O)c1ccc(F)cc1F | 61
51 | O=C(CNC(=O)[C@@H]1CCCN1C(=O)/C=C/c1ccccc1)N[C@@H](Cc1ccccc1)C(=O)NC1CCCCC1 | 61
52 | O=C(N[C@@H](Cc1ccccc1)C(=O)N[C@@H](Cc1ccccc1)C(=O)N[C@@H](Cc1ccc(O)cc1)C(=O)O)OCc1ccccc1 (Cbz-Phe-Phe-Tyr-OH) | 9
53 | O=C(CNC(=O)[C@H](Cc1ccc(O)cc1)NC(=O)CCc1ccc(F)cc1)N[C@@H](Cc1ccc(O)cc1)C(=O)O | 86
54 | O=C(CCNC(=O)[C@H](Cc1c[nH]cn1)NC(=O)OCc1ccccc1)N[C@@H](Cc1ccc(O)cc1)C(=O)NCC(O)CO (stereo partly specified) | 89
55 | CCCCCCCCCCCOc1ccc(C(=O)N[C@@H](Cc2c[nH]cn2)C(=O)N[C@@H](Cc2ccc(O)cc2)C(=O)N[C@@H](Cc2ccccc2)C(=O)OCCN)cc1 | 74
56 | O=C(CCc1ccc(-c2ccccc2)cc1)N[C@H](Cc1cnc[nH]1)C(=O)N[C@@H](Cc1ccc(O)cc1)C(=O)N[C@@H](Cc1ccccc1)C(=O)O | 48
57 | NCCCCNC(=O)[C@H](Cc1ccc(O)cc1)NC(=O)CNC(=O)[C@H](Cc1ccc(O)cc1)NC(=O)c1ccc(F)cc1 | 88
58 | NNC(=O)[C@H](CCC(N)=O)NC(=O)[C@H](Cc1ccccc1)NC(=O)[C@H](CO)NC(=O)CCc1ccccc1 (Hydrocinnamoyl-Ser-Phe-Gln-NHNH2) | 104
59 | CCCCCCCCCCCOc1ccc(C(=O)N[C@@H](Cc2ccc(O)cc2)C(=O)N[C@@H](Cc2ccc(O)cc2)C(=O)N[C@@H](Cc2c[nH]cn2)C(=O)O)cc1 | 102
60 | CC(C)[C@H](NC(=O)[C@@H](Cc1ccccc1)NC(=O)c1ccc(-c2ccccc2)cc1)C(=O)N[C@H](C)C(=O)N1CCC[C@H]1C(N)=O | 71
61 | CC(C)C[C@H](NC(=O)[C@@H]1CCCN1C(=O)/C=C/c1ccccc1)C(=O)N[C@@H](Cc1ccccc1)C(=O)NC1CCCCC1 | 82
